Ten molecules from ChEMBL document CHEMBL1142417, “Studies on quinones. Part 43: Synthesis and cytotoxic evaluation of polyoxyethylene-containing 1,4-naphthoquinones” (Bioorg Med Chem, 2008) can be followed below.

Molecules are shown by their SMILES.

The test system of test [1] is MRC5. Description: Cytotoxicity against human MRC5 cells after 72 hrs by MTT assay. The test is classed as cell-based. Conditions: MRC5, 72 h. An outline of the steps: (§1)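 Cells seeded at 50,000 cells/mL and treated one day later for 3 days with compound at 0 up to 100 µM, with DMSO at 1% final. Untreated cells served as controls. Growth was read by MTT reduction, in sextuplicate. IC50 is the concentration giving 50% growth reduction. Media: AGS in Ham F-12; MRC-5, SK-MES-1 and J82 in MEM; all with 10% FBS at 37 °C and 5% CO2.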

Test [2] relates to AGS. The test is described as follows: Antitumor against human AGS cells after 72 hrs by MTT assay. It counts as functional, cell-based. An outline of the steps:
as §1

In test [3] the test system is SK-MES-1. The test is described as follows: Antitumor against human SK-MES1 cells after 72 hrs by MTT assay. The test is classed as functional, cell-based. As to conditions: SK-MES-1, 72 h. In a few lines: as §1
In test [4] the test system is J82. Description: Antitumor against human J82 cells after 72 hrs by MTT assay. As to conditions: J82, 72 h. It counts as functional, cell-based. In a few lines: as §1
For test [5], the system named is HL-60. Description: Antitumor against human HL60 cells after 72 hrs by MTT assay. It counts as functional, cell-based. As to conditions: HL-60, 72 h. In a few lines: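 HL-60 leukemia cells kept in RPMI with 1 mM pyruvate and 10% heat-inactivated FBS at 37 °C and 5% CO2. They were plated at 50,000 cells/mL and exposed from day 1 for 3 days to compound at 0 up to 100 µM, with DMSO at 1% final. Untreated cells served as controls. Readout was MTT reduction in sextuplicate. IC50 is 50% growth reduction.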

As to `O=C1C2=C(OCCO2)C(=O)c2ccccc21`, the IC50 in test [1] is 22.9 µM; in test [2], 19.5 µM; in test [3], 8.3 µM; in test [4], 22.3 µM; in test [5], 20.1 µM.

Take `O=C1C(Cl)=C(OCCOCCOCCOCCOC2=C(Cl)C(=O)c3ccccc3C2=O)C(=O)c2ccccc21`: the IC50 in test [1] turned out to be 55.8 µM; in test [2], 54.8 µM; in test [3], 12.2 µM; in test [4], 33.9 µM; in test [5] it was 89.5 µM.

On to `O=C1C(Cl)=C(OCCOCCOCCOC2=C(Cl)C(=O)c3ccccc3C2=O)C(=O)c2ccccc21`, for which the IC50 in test [1] turned out to be 4 µM; in test [2], 5.2 µM; in test [3] it was 7.1 µM; in test [4], 8.6 µM; in test [5], 1.3 µM.

Consider `COC1=C(Cl)C(=O)c2ccccc2C1=O`, for which the IC50 in test [1] came to 3.5 µM; in test [2], 9.1 µM; in test [3] it was 11.5 µM; in test [4], 10.1 µM; in test [5], 1.8 µM.

Turning to `O=C1C(Cl)=C(OCCOCCOC2=C(Cl)C(=O)c3ccccc3C2=O)C(=O)c2ccccc21`, the IC50 is 7.3 µM in test [1]; 11 µM in test [2]; 16.1 µM in test [3]; 26.6 µM in test [4]; 1.9 µM in test [5].

Take `O=C1C2=C(OCCOCCOCCO2)C(=O)c2ccccc21`: the IC50 in test [1] amounted to 10.1 µM; in test [2], 17.5 µM; in test [3], 7.9 µM; in test [4], 19.8 µM; in test [5] it was 2.6 µM.

With `COc1cc([C@@H]2c3cc4c(cc3[C@@H](O[C@@H]3O[C@@H]5CO[C@@H](C)O[C@H]5[C@H](O)[C@H]3O)[C@H]3COC(=O)[C@H]23)OCO4)cc(OC)c1O` [ETOPOSIDE], the IC50 in test [1] was found to be 3.9 µM; in test [2] it was 0.36 µM; in test [3], 2.5 µM; in test [4], 2.8 µM; in test [5] it was 0.8 µM.

Regarding `COC1=C(OC)C(=O)c2ccccc2C1=O`, the IC50 was determined as 7.2 µM in test [1]; 9.1 µM in test [2]; 5.3 µM in test [3]; 16.1 µM in test [4]; 8.9 µM in test [5].

For `O=C1C2=C(OCCOCCO2)C(=O)c2ccccc21`, the IC50 was 95.2 µM in test [1]; 63.2 µM in test [2]; 16.4 µM in test [3]; 39.6 µM in test [4]; 21.4 µM in test [5].

For the molecule `COCCOC1=C(Cl)C(=O)c2ccccc2C1=O`, the half-inhibitory concentration (IC50) came out at 3.5 µM in test [1]; 9.9 µM in test [2]; 16.7 µM in test [3]; 19.4 µM in test [4]; 1.7 µM in test [5].
